The test system of series [1] is Staphylococcus aureus. As to the kind of experiment: Antibacterial activity against methicillin resistant Staphylococcus aureus ATCC 33592 after 18 hrs by microtiter dilution assay. It counts as functional. The note with it: ATCC 33592, 18 h. Summed up:
(§1)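 Broth microdilution following CLSI guidelines. An overnight culture was adjusted to 0.5 McFarland in saline, then diluted 1:50 in Mueller-Hinton broth. This inoculum was added in equal volume to 2-fold serial dilutions of agent in MHB and incubated 18 h at 37 °C. MIC was the lowest concentration with no visible growth.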

Series [2] has as its system Klebsiella pneumoniae. In words: Antibacterial activity against Klebsiella pneumoniae ATCC 13883 after 18 hrs by microtiter dilution assay. The class given is functional. The note with it: ATCC 13883, 18 h. Summed up: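 Broth microdilution per CLSI. Overnight culture adjusted to 0.5 McFarland in saline, diluted 1:50 in Mueller-Hinton broth, and added to an equal volume of 2-fold serial compound dilutions in MHB. Incubated 18 h at 37 °C. MIC taken as the lowest concentration with no visible growth.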

For series [3], the system named is Pseudomonas aeruginosa. As to the kind of experiment: Antibacterial activity against Pseudomonas aeruginosa PAO1 after 18 hrs by microtiter dilution assay. The note with it: PAO1, 18 h. It counts as functional. A digest of the protocol: as §1
Series [4] has as its system Pseudomonas aeruginosa. As to the kind of experiment: Antibacterial activity against multidrug/extremely drug-resistant/colistin-susceptible Pseudomonas aeruginosa isolate 101885 after 18 hrs by microtiter dilution assay. The note with it: isolate 101885, 18 h. It counts as functional. A digest of the protocol: as §1
Series [5] concerns Pseudomonas aeruginosa. As to the kind of experiment: Antibacterial activity against multidrug/extremely drug-resistant/colistin-susceptible Pseudomonas aeruginosa isolate P264-104354 after 18 hrs by microtiter dilution assay. The note with it: isolate P264-104354, 18 h. It counts as functional. Summed up: as §1
The subject of series [6] is Pseudomonas aeruginosa. As to the kind of experiment: Synergistic antibacterial activity against Pseudomonas aeruginosa PAO1 after 18 hrs in presence of ceftazidime by checkerboard assay. The class given is functional. As to conditions: PAO1, 18 h. Summed up:
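Checkerboard in MHB: antibiotic diluted along one axis and adjuvant along the other (10 × 7 matrix). Inoculum was a 1:50 dilution in MHB of a 0.5 McFarland saline suspension; incubated 18 h at 37 °C. Each FIC = concentration in the no-growth well divided by the MIC alone; FIC index = sum of both FICs. ≤0.5 synergy, 0.5–4 no interaction, ≥4 antagonism.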

Series [7] deals with Pseudomonas aeruginosa. In words: Potentiation of chloramphenicol-induced antibacterial activity against Pseudomonas aeruginosa PAO1 at 4 ug/ml after 18 hrs by checkerboard assay. It counts as functional. A digest of the protocol: (§2)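 Checkerboard in Mueller-Hinton broth: antibiotic serially diluted along one axis and adjuvant along the other (10 × 7 matrix). Inoculum from a 0.5 McFarland saline suspension diluted 1:50 in MHB; 18 h at 37 °C, then plate read. MIC is the lowest concentration with no growth. FIC of each agent is its concentration in a no-growth well divided by its MIC alone; FIC index is the sum of both. FIC index ≤0.5 counts as synergy.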

Series [8] has as its system Pseudomonas aeruginosa. In words: Potentiation of colistin-induced antibacterial activity against Pseudomonas aeruginosa PAO1 at 4 ug/ml after 18 hrs by checkerboard assay. The class given is functional. Summed up:
as §2

Series [9] concerns Pseudomonas aeruginosa. In words: Potentiation of minocycline-induced antibacterial activity against multidrug/extremely drug-resistant/colistin-susceptible Pseudomonas aeruginosa isolate 100036 at 4 ug/ml after 18 hrs by checkerboard assay. The class given is functional. A digest of the protocol: as §2
The test system of series [10] is Pseudomonas aeruginosa. In words: Potentiation of rifampicin-induced antibacterial activity against multidrug/extremely drug-resistant/colistin-susceptible Pseudomonas aeruginosa isolate P262-101856 at 4 ug/ml after 18 hrs by checkerboard assay. It counts as functional. A digest of the protocol:
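Checkerboard broth microdilution in MHB: antibiotic serially diluted along one axis, adjuvant along the other (10 × 7 matrix). Inoculum from 0.5 McFarland saline suspension diluted 1:50 in MHB; 18 h at 37 °C. MIC taken as lowest concentration with no growth. FIC per agent = combination MIC/MIC alone; FIC index = sum (≤0.5 synergy).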

Series [11] relates to Pseudomonas aeruginosa. As to the kind of experiment: Potentiation of minocycline-induced antibacterial activity against multidrug/extremely drug-resistant/colistin-susceptible Pseudomonas aeruginosa isolate P264-104354 assessed as fold reduction in minocycline MIC at 4 ug/ml after 18 hrs by checkerboard assay relative to control. It counts as functional. Summed up: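 Checkerboard in Mueller-Hinton broth, 10 × 7 matrix, with the adjuvant held at 4 µg/mL. Inoculum from a 0.5 McFarland suspension diluted 1:50; 18 h at 37 °C. Antibiotic MIC (lowest concentration with no growth) with adjuvant is compared with the antibiotic MIC alone, giving a fold reduction.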

For series [12], the system named is Pseudomonas aeruginosa. In words: Potentiation of minocycline-induced antibacterial activity against Pseudomonas aeruginosa PAO750 harboring RND efflux pump/OpmH deletion mutant after 18 hrs by checkerboard assay. It counts as functional. Summed up:
(§3)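 Checkerboard in MHB with a 10 × 7 matrix: antibiotic serially diluted along one axis, adjuvant along the other. Inoculum was a 1:50 dilution of a 0.5 McFarland suspension, incubated 18 h at 37 °C and read on a plate reader. Each FIC is the concentration in a no-growth well divided by the MIC alone; FIC index is their sum, with ≤0.5 taken as synergy.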

Series [13] has as its system Acinetobacter baumannii. In words: Antibacterial activity against multidrug-resistant Acinetobacter baumannii 110193 after 18 hrs by microtiter dilution assay. It counts as functional. As to conditions: Acinetobacter baumannii, 110193, 18 h. Summed up:
as §1

Series [14] concerns Enterobacter cloacae. In words: Antibacterial activity against multidrug-resistant Enterobacter cloacae 117029 after 18 hrs by microtiter dilution assay. The class given is functional. The note with it: Enterobacter cloacae, 117029, 18 h. Summed up: as §1
Series [15] concerns Acinetobacter baumannii. As to the kind of experiment: Synergistic antibacterial activity against multidrug-resistant Acinetobacter baumannii 110193 after 18 hrs in presence of minocycline by checkerboard assay. It counts as functional. As to conditions: Acinetobacter baumannii, 110193, 18 h. Summed up: as §3
Series [16] relates to Enterobacter cloacae. In words: Synergistic antibacterial activity against multidrug-resistant Enterobacter cloacae 117029 after 18 hrs in presence of rifampicin by checkerboard assay. The class given is functional. As to conditions: Enterobacter cloacae, 117029, 18 h. Summed up:
as §3

The test system of series [17] is Acinetobacter baumannii. In words: Potentiation of rifampicin-induced antibacterial activity against multidrug-resistant Acinetobacter baumannii AB027 at 4 ug/ml after 18 hrs by checkerboard assay. It counts as functional. A digest of the protocol:
as §2

The subject of series [18] is Pseudomonas aeruginosa. As to the kind of experiment: Bactericidal activity against Pseudomonas aeruginosa PAO1 at 2 times antibacterial MIC after 30 mins. It counts as functional. Summed up:
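Time-kill with P. aeruginosa PAO1. A 0.5 McFarland suspension was diluted 1:50 in LB broth and exposed to agent in PBS (pH 7.2) at 1/2×, 1×, 2× or 4× MIC at 37 °C for 6 h. Samples at 0, 10, 30, 60, 90, 120, 240 and 360 min were serially diluted in PBS, plated on LB agar, and colonies counted after 20 h at 37 °C.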

The test system of series [19] is Pseudomonas aeruginosa. In words: Antibacterial activity against multidrug/extremely drug-resistant/colistin-susceptible Pseudomonas aeruginosa isolate P262-101856 infected in Galleria mellonella assessed as mortality at 75 mg/kg after 24 hrs relative to control. It counts as functional. The note with it: isolate P262-101856, 24 h. Summed up: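 Galleria mellonella larvae (about 250 mg, used within 7 days; 15 per group) were injected with 10 µL of XDR P. aeruginosa P262 at 1.0×10^3 CFU/mL. At 2 h they received a single 10 µL injection: monotherapy at 75 mg/kg, or combinations at 12.5+12.5 to 75+75 mg/kg. PBS vehicle served as control. Survival was scored over 24 h at 37 °C.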

A short description of series [20]: Cytotoxicity against human JIMT1 cells assessed as cell viability at 20 uM after 48 hrs by MTS assay relative to control. It counts as cell-based, JIMT-1. The note with it: read-out: Activity. Summed up:
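DU145 and JIMT-1 grown in DMEM with 10% FBS and penicillin/streptomycin at 37 °C, 5% CO2. 7500–9000 cells/well were seeded for 24 h, then treated at 2.5–30 µM (final) for 48 h. MTS reagent (20% v/v) added for 4 h and OD read at 490 nm after blank subtraction; viability expressed relative to vehicle control.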
(Tetrazolium assays rely on reduction of a dye to a coloured formazan, in cell work by metabolically active cells.)

Molecules are shown by their SMILES. The source made the active and inactive calls. The calls are words filed in the database; no cut-off is given here.

Usually MIC stands for the lowest concentration found to suppress growth. The term mortality denotes the percentage killed. `Cl.Cl.Cl.Cl.Cl.Cl.Cl.NCCCC[C@H](N)C(=O)N(CCCCCCCCCCCCO[C@@H]1[C@@H](O[C@H]2O[C@H](CO)[C@@H](O)[C@H](N)[C@H]2O)[C@H](N)C[C@H](N)[C@H]1O[C@H]1O[C@H](CN)[C@@H](O)C[C@H]1N)Cc1c2ccccc2c(Cl)c2ccccc12`: the MIC in series [1] came to 8 µg/mL; in [2], 128 µg/mL; in series [3], 32 µg/mL; in series [4] it was 16 µg/mL; in series [5], 32 µg/mL; in series [6] it was 2 µg/mL. In addition, the MIC in series [13] came to 16 µg/mL; in [14] it was 256 µg/mL; in series [15] it was 2 µg/mL; in series [16], 4 µg/mL. The “fractional inhibitory concentration index (FICI)” value is given as 0.156 in series [7]; 1.031 in series [8]; 0.094 in [9]; 0.141 in series [10]; 0.75 in [12]; 0.079 in [17]. The “fold change (FC)” value in [11] was found to be 128. Besides, the result in series [18] was Active. Further, the mortality at 75 mg/kg in series [19] stood at 100%. In [20], the viability at 48 h, 20 µM is above 50%.

Source of the values: ChEMBL document CHEMBL4014308, “Amphiphilic Tobramycin-Lysine Conjugates Sensitize Multidrug Resistant Gram-Negative Bacteria to Rifampicin and Minocycline” (J Med Chem, 2017).
